Calls of active or inactive are those of the source. The rule behind the calls is not given here.
Key:
[1] = target: T1, Peroxisome proliferator-activated receptor alpha (Homo sapiens, UniProt Q07869); assay: Agonist activity at human PPARalpha by FRET assay; type: functional
T1 sequence (Q07869 whole entry): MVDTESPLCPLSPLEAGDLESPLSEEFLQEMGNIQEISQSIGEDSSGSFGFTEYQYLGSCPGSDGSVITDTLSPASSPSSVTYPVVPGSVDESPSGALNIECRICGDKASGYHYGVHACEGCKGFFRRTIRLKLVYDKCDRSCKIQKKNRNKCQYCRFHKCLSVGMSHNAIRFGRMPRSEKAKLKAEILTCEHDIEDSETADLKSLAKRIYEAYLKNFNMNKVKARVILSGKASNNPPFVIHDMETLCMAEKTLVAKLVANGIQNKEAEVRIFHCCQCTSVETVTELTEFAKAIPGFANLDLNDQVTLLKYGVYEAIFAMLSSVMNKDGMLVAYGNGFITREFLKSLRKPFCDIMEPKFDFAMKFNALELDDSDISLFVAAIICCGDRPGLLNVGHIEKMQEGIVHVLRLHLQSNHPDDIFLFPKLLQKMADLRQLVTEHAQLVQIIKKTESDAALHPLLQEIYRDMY
Method in brief: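 Human PPARα ligand-binding domain (GST-tagged) incubated with compound, europium-labeled anti-GST antibody, biotinylated coactivator-binding peptide and streptavidin-APC. FRET read at excitation 340 nm, emission 615 and […]. Means of at least two experiments.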

[2] = target: T2, Peroxisome proliferator-activated receptor delta (Homo sapiens, UniProt Q03181); assay: Agonist activity at human PPARdelta by FRET assay; type: functional
T2 sequence (Q03181 whole entry): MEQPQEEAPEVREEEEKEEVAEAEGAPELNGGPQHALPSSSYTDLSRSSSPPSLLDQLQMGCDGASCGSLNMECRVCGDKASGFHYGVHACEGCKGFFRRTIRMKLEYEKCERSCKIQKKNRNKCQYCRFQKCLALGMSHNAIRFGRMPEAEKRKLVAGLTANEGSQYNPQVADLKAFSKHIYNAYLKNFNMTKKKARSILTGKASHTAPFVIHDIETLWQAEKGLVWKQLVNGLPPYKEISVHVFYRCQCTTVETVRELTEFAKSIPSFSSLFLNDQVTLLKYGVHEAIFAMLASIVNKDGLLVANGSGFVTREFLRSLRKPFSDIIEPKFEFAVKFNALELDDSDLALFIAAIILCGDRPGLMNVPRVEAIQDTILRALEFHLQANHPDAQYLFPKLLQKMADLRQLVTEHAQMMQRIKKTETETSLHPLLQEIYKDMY

[3] = target: T3, Peroxisome proliferator-activated receptor gamma (Mus musculus, UniProt P37238); assay: Agonist activity at PPARgamma in mouse 3T3-L1 cells by IRBA; type: functional, cell-based
T3 sequence (P37238 whole entry): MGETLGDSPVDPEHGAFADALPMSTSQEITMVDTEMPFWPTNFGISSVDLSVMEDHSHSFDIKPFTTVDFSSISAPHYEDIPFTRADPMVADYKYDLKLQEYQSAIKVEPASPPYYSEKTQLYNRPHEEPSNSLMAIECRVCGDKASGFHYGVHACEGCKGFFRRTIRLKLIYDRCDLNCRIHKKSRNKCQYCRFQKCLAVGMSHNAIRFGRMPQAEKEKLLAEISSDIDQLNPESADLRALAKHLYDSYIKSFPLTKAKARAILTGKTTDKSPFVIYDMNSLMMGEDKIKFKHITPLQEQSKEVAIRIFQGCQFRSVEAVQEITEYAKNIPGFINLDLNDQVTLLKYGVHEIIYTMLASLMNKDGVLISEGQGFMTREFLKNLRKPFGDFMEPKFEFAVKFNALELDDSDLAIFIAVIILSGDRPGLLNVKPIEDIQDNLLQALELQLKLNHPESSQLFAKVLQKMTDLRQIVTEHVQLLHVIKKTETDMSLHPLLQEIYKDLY

Mus musculus [4] = assay: Reduction of plasma glucose level in orally dosed db/db mouse after 7 days; type: functional; conditions: po, 168 h
Method in brief: (§1)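 Female db/db mice grouped by equal mean plasma glucose, then given compound orally once daily for 7 days in 0.5% methylcellulose in water; fed ad libitum. Plasma glucose measured about 24 h after the last dose. Percent change from drug = ((Tf/Ti)/(Vf/Vi) − 1) × 100, correcting for vehicle-group change.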

Rattus norvegicus [5] = assay: Reduction of glucose level in Zucker fa/fa rat at 10 mg/kg after 10 days; type: functional, organism-based; set-up: dose 10 mg/kg
[6] = Bioavailability in rat at 3 mg/kg, po; type: ADME, organism-based; conditions: in vivo
[7] = Half life in rat at 3 mg/kg, po; type: ADME, organism-based; set-up: dose 3 mg/kg, route oral; conditions: in vivo
[8] = Cmax in rat at 3 mg/kg, po and 3 mg/kg, iv; type: ADME, organism-based; conditions: in vivo
Rattus norvegicus [9] = assay: AUC in rat at 3 mg/kg, po; type: ADME, organism-based, Plasma; set-up: dose 3 mg/kg, route oral; conditions: in vivo
Mus musculus [10] = assay: Reduction of plasma glucose level in db/db mouse at 10 mg/kg, po after 7 days; type: functional, organism-based; set-up: dose 10 mg/kg; method in brief: as §1
[11] = target: T2, Peroxisome proliferator-activated receptor delta; assay: Activity at human PPARdelta expressed in CV1 cells by GAL4 transactivation assay; type: cell-based, CV-1
Method in brief: (§2)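 GAL4 transactivation in CV-1 cells (2.8 × 10⁴ per well, grown overnight in 10% FBS medium). Cells transiently transfected (Lipofectamine/Plus) with Gal4/PPAR-LBD fusion, UAS/firefly luciferase and Renilla luciferase plasmids. After overnight culture in charcoal/dextran-treated 10% FBS medium, compound added for 24 h. Dual luciferase read-out; EC50 from dose–response curve; means of at least two experiments.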

[12] = target: T4, Peroxisome proliferator-activated receptor delta (Mus musculus, UniProt P35396); assay: Activity at mouse PPARdelta expressed in CV1 cells by GAL4 transactivation assay; type: cell-based, CV-1; method in brief: as §2
T4 sequence (P35396 whole entry): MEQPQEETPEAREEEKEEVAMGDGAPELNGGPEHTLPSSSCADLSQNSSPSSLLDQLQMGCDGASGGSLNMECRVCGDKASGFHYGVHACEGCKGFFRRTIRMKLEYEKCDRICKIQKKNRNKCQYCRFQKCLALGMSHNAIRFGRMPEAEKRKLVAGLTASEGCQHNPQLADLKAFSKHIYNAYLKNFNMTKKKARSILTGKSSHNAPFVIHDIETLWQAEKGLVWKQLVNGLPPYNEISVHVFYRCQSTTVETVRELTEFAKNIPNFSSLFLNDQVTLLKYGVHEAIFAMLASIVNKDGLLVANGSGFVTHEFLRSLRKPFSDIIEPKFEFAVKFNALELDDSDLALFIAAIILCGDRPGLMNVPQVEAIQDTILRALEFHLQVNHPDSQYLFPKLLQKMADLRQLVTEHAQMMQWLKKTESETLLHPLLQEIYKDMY

Mus musculus [13] = assay: Increase in HDL-cholesterol level in hApoA1 mouse at 30 mg/kg, po after 10 days
[14] = target: T1, Peroxisome proliferator-activated receptor alpha; assay: Activity at human PPARalpha expressed in CV1 cells by GAL4 transactivation assay; type: cell-based, CV-1; method in brief: as §2
Mus musculus [15] = assay: Reduction of triglycerides level in hApoA1 mouse at 30 mg/kg, po after 10 days; set-up: scale not given: the % may be the effect or the level left
[16] = target: T5, Peroxisome proliferator-activated receptor alpha (Mus musculus, UniProt P23204); assay: Activity at mouse PPARalpha expressed in CV1 cells by GAL4 transactivation assay; type: cell-based, CV-1; method in brief: as §2
T5 sequence (P23204 whole entry): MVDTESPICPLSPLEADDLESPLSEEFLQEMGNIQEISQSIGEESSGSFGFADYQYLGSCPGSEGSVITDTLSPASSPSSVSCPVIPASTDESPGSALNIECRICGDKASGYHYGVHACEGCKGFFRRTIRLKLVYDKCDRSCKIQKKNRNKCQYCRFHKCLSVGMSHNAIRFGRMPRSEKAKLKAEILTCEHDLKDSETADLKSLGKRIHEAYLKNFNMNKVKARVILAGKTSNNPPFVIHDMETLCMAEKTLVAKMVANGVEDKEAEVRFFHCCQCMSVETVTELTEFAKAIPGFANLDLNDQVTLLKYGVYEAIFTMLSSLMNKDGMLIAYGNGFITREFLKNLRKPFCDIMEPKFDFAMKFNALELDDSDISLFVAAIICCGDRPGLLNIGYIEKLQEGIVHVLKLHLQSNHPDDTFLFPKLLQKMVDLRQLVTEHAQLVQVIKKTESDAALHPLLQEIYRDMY

SMILES	EC50 [1]	EC50 [2]	EC50 [3]	also measured
Cc1nc(-c2ccc(OCCCOc3ccc4c(c3)CC[C@H]4CC(=O)O)nc2)sc1C	6780 nM	5 nM	511 nM	
CCc1csc(-c2ccc(OCCCOc3ccc4c(c3)CC[C@H]4CC(=O)O)nc2)n1	421 nM	3 nM	264 nM	
CC(=O)c1sc(-c2ccc(OCCCOc3ccc4c(c3)CC[C@H]4CC(=O)O)nc2)nc1C	1390 nM	9 nM	35 nM	ED50 (Mus musculus [4]): 6.7 mg/kg; Activity (Rattus norvegicus [5]): Active; bioavailability [6]: 48%; half-life [7]: 5 h; Cmax [8]: 2800 nM; AUC (Rattus norvegicus [9]): 26 µM·h; Activity (Mus musculus [10]): Active; IC50 [11]: 56 nM; IC50 [12]: 1390 nM; Activity (Mus musculus [13]): 22%; IC50 [14]: > 6000 nM; Activity (Mus musculus [15]): -32%
CC(=O)c1ccc(-c2ncc(C)c(N(C)CCCOc3ccc4c(c3)CC[C@H]4CC(=O)O)n2)cc1	6550 nM	83 nM	237 nM	
CCc1ccc(-c2ncc(CC)c(N(C)CCCOc3ccc4c(c3)CC[C@H]4CC(=O)O)n2)cc1	120 nM	2 nM	950 nM	
Cc1cnc(-c2ccc(F)cc2)nc1N(C)CCCOc1ccc2c(c1)CC[C@H]2CC(=O)O	2120 nM	7 nM	860 nM	
CCOc1cccc(-c2ncc(C)c(N(C)CCCOc3ccc4c(c3)CC[C@H]4CC(=O)O)n2)c1	3540 nM	7 nM	6930 nM	
Cc1cnc(-c2ccc(C(C)C)cc2)nc1N(C)CCCOc1ccc2c(c1)CC[C@H]2CC(=O)O	990 nM	34 nM	29 nM	IC50 [11]: 49 nM; IC50 [12]: 610 nM; IC50 [14]: 237 nM; IC50 [16]: 2530 nM
Cc1ccc(-c2ncc(C)c(N(C)CCCOc3ccc4c(c3)CC[C@H]4CC(=O)O)n2)cc1	1150 nM	9 nM	780 nM	
COc1ccc(-c2ncc(C)c(N(C)CCCOc3ccc4c(c3)CC[C@H]4CC(=O)O)n2)cc1	1390 nM	12 nM	7010 nM	
Cc1cnc(-c2ccc(C(C)(C)C)cc2)nc1N(C)CCCOc1ccc2c(c1)CC[C@H]2CC(=O)O	641 nM	28 nM	156 nM	
Cc1cccc(-c2ncc(C)c(N(C)CCCOc3ccc4c(c3)CC[C@H]4CC(=O)O)n2)c1	4390 nM	41 nM	670 nM	
CCc1ccc(-c2nc(C)cc(N(C)CCCOc3ccc4c(c3)CC[C@H]4CC(=O)O)n2)cc1	920 nM	11 nM	600 nM	
Cc1cnc(-c2ccc(Cl)cc2)nc1N(C)CCCOc1ccc2c(c1)CC[C@H]2CC(=O)O	1130 nM	7 nM	2800 nM	
Cc1cnc(-c2ccccc2)nc1N(C)CCCOc1ccc2c(c1)CC[C@H]2CC(=O)O	6610 nM	24 nM	678 nM	
CCOc1ccc(-c2ncc(C)c(N(C)CCCOc3ccc4c(c3)CC[C@H]4CC(=O)O)n2)cc1	3090 nM	58 nM	161 nM	
Cc1cnc(-c2cccc(Cl)c2)nc1N(C)CCCOc1ccc2c(c1)CC[C@H]2CC(=O)O	2370 nM	23 nM	582 nM	
CCOc1csc(-c2ccc(OCCCOc3ccc4c(c3)CC[C@H]4CC(=O)O)nc2)n1	807 nM	3 nM	411 nM	
CCc1ccc(-c2ncc(C)c(N(C)CCCOc3ccc4c(c3)CC[C@H]4CC(=O)O)n2)cc1	200 nM	10 nM	145 nM	IC50 [11]: 30 nM; IC50 [12]: 370 nM; IC50 [14]: 175 nM; IC50 [16]: 670 nM
CCc1ccc(-c2nccc(N(C)CCCOc3ccc4c(c3)CC[C@H]4CC(=O)O)n2)cc1	565 nM	25 nM	800 nM	
CCc1ccc(-c2ncc(F)c(N(C)CCCOc3ccc4c(c3)CC[C@H]4CC(=O)O)n2)cc1	425 nM	16 nM	360 nM	

— ChEMBL document CHEMBL1139054, “Indanylacetic acid derivatives carrying aryl-pyridyl and aryl-pyrimidinyl tail groups--new classes of PPAR gamma/delta and PPAR alpha/gamma/delta agonists” (Bioorg Med Chem Lett, 2007)
